The nature of data set [1]: Plasma propylene glycol concentration by GC-FID after APAP preparation. It is filed as in vivo, human. The method, boiled down:
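Crossover in volunteers given tablet or liquid APAP formulations (liquid contains 5% v/v PG), 15 mg/kg orally after a 1 h fast, on separate visits. Blood held refrigerated ≤24 h, then plasma separated by centrifugation and stored at -80 °C. PG was measured by GC-FID, first in 0–120 min samples from three subjects, then in all 30 min samples. LOD 5.0 mg/dL.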

For data set [2] the following is noted: assumed for the prediction, no reference given; cited from earlier work.
In data set [3] the test system is CYP2E1. As to conditions: cited from earlier work.
The subject of data set [4] is Cultured hepatocytes. As to conditions: in the presence of PG; cited from earlier work.
The subject of data set [5] is APAP-induced liver injury in mice. As to conditions: cited from earlier work; for effect of drug vehicles on APAP-induced liver injury: mouse model.
For data set [6] the following is noted: subjects who received 2 months of cimetidine; cited from earlier work.

Molecules are shown by their SMILES.

In the case of `CC(O)CO` (stereo not drawn) [PG, propylene glycol], in data set [1] (30-minute samples after liquid preparation), the “maximum PG concentration in plasma” value worked out at 9.1 mg/dL. For the same molecule, in data set [1] (following ingestion of the liquid preparation, limit of detection 5.0 mg/dL), the “PG detected in 30-minute samples” value is 9 out of 15. Also, the “PG detected in samples” value in data set [1] (solid group, limit of detection 5.0 mg/dL) is given as “none”. Further, the “volume of distribution of PG” value in data set [2] is on record as 0.58 L/kg. Moreover, the “type of CYP2E1 inhibition” value in data set [3] is “competitive inhibitor”. Besides, the “susceptibility of cultured hepatocytes to APAP-induced necrosis” value in data set [4] is on record as “less susceptible”. Moreover, the “hepatocellular damage following a toxic APAP dose” value in data set [5] (mice pretreated with the substance) was “reduced hepatocellular damage”. The “effect of drug vehicles on APAP-induced liver injury” value (“effect of drug vehicles” for short) in data set [5] is “protective”.
`CN/C(=N/CCSCc1nc[nH]c1C)NC#N` [cimetidine]: in data set [6], the “urinary APAP-mercapturate following therapeutic APAP dosing” value is recorded as “decreased”.
As for `CN(C)C=O` [dimethylformamide], the “effect of drug vehicles” value in data set [5] is “protective”.
Consider `C[S+](C)[O-]` [dimethylsulfoxide], for which the “effect of drug vehicles” value in data set [5] is listed as “protective”.
Turning to `CCO` [ethanol], the “effect of drug vehicles” value in data set [5] is on record as “protective”.

Values taken from PMC4383763 (Journal of clinical pharmacology, 2013).
